{"data": "Assay results pooled from the literature", "target": "Serine/threonine-protein kinase Sgk3 (SGK3, Homo sapiens, UniProt Q96BR1)", "Sequence (Q96BR1 1-496, as in one of the studies)": "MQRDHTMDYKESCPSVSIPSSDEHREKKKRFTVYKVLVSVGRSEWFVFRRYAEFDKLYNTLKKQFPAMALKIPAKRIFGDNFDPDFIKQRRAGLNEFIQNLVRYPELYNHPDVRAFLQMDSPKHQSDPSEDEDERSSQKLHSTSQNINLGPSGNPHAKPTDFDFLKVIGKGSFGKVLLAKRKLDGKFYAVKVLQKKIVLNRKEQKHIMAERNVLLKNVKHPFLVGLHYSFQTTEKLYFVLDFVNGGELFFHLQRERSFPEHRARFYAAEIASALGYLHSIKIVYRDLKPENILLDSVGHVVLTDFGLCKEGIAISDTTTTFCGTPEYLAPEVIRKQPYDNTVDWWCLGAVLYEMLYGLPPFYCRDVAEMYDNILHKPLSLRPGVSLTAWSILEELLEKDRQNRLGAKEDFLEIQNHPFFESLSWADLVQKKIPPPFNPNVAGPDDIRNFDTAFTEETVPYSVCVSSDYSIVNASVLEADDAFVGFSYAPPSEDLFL", "note": "Each line is one published result; the experiments were not run side by side."}
{"SMILES": "CS(=O)(=O)CCNCc1ccc(-c2ccc3ncnc(Nc4ccc(OCc5cccc(F)c5)c(Cl)c4)c3c2)o1", "assay": "cell-free assay", "setting": "0.5 µM", "endpoint": "remaining signal", "result": "102%"}
{"SMILES": "CNC(=O)c1cc(Oc2ccc(NC(=O)Nc3ccc(Cl)c(C(F)(F)F)c3)cc2)ccn1", "assay": "enzyme activity, inhibitor", "setting": "0.3 µM", "endpoint": "inhibition", "result": "14%"}
{"SMILES": "CC(C)(O)[C@H]1CC[C@H](Nc2ccc3ncc(-c4cccc(C(F)(F)F)c4)n3n2)CC1", "assay": "enzyme activity, inhibitor", "setting": "1 µM", "endpoint": "remaining activity", "result": "95.8%"}
{"SMILES": "CCS(=O)(=O)c1cc2cc(C[C@@](O)(CC(C)(C)c3ccc(F)cc3C(N)=O)C(F)(F)F)[nH]c2cn1", "assay": "cell-free assay, competition with immobilised ligand", "setting": "1 µM", "endpoint": "remaining binding", "result": "79%"}
{"SMILES": "O=C(Nc1cnn(-c2csc(C(=O)NC3COC3)c2)c1)Nc1ccccc1Cl", "assay": "enzyme activity, inhibitor", "setting": "5 µM", "endpoint": "remaining activity", "result": "93.8%"}
{"SMILES": "CNCc1ccccc1-c1csc([C@@H](C)Nc2nc(C)nc3cc(OC)c(OC)cc23)c1", "assay": "cell-free assay, competition with immobilised ligand", "setting": "1 µM", "endpoint": "remaining binding", "result": "78%"}
{"SMILES": "Cc1sc(C(=O)NC2COC2)cc1-n1cc(NC(=O)Nc2c(F)cccc2Cl)cn1", "assay": "enzyme activity, inhibitor", "setting": "10 µM", "endpoint": "remaining activity", "result": "90.1%"}
{"SMILES": "Cc1ccc(Nc2nccc(N(C)c3ccc4c(C)n(C)nc4c3)n2)cc1S(N)(=O)=O", "assay": "enzyme activity, inhibitor", "setting": "10 µM", "endpoint": "inhibition", "result": "13%"}
{"SMILES": "COc1cc2ncnc(Nc3ccc(Oc4ccccc4)c(C)c3C)c2cc1OC", "assay": "enzyme activity, inhibitor", "setting": "1 µM", "endpoint": "inhibition", "result": "-5%"}
{"SMILES": "Cc1ccc(C(=O)Nc2ccc(CN3CCN(C)CC3)c(C(F)(F)F)c2)cc1C#Cc1cnc2cccnn12", "assay": "enzyme activity, inhibitor", "setting": "23.5 nM", "endpoint": "remaining activity", "result": "70%"}
{"SMILES": "N#CCCc1ccc2c(c1)-c1[nH]c3ccc([N+](=O)[O-])cc3c1CC(=O)N2", "assay": "cell-free assay", "setting": "0.5 µM", "endpoint": "remaining signal", "result": "99.2%"}
{"SMILES": "O=C1CCc2cc(Nc3cc(OC4CCOCC4)c([N+](=O)[O-])cc3Cl)ccc2N1", "assay": "cell-free assay, competition with immobilised ligand", "setting": "1 µM", "endpoint": "remaining binding", "result": "100%"}
{"SMILES": "COc1cccc2c(NCc3ccccc3)nc(-n3c(N)nc4ccccc43)nc12", "assay": "target engagement in cells, inhibitor, chemoproteomics", "setting": "20 mM", "endpoint": "inhibition", "result": "-7.6%"}
{"SMILES": "O=C1NC(=O)c2cc(Nc3ccc(F)cc3)c(Nc3ccc(F)cc3)cc21", "assay": "cell-free assay", "setting": "0.5 µM", "endpoint": "remaining signal", "result": "102%"}
{"SMILES": "CCCCNc1ncc2c(-c3ccc(F)cc3)nn(C[C@H]3CC[C@H](N)CC3)c2n1", "assay": "target engagement in cells, inhibitor, chemoproteomics", "setting": "20 mM", "endpoint": "inhibition", "result": "-2.1%"}
{"SMILES": "CCc1ccccc1C(=O)Nc1n[nH]c2c(C)c(F)c(C3C(C#N)=C(C)N(C)C(C)=C3C#N)cc12", "assay": "cell-free assay, competition with immobilised ligand", "setting": "1 µM", "endpoint": "remaining binding", "result": "91%"}
{"SMILES": "CCN(CC)c1ccc(C2=NNC(=O)CC2C)cc1[N+](=O)[O-] (stereo not drawn)", "assay": "enzyme activity, inhibitor", "setting": "10 µM", "endpoint": "remaining activity", "result": "114%"}
{"SMILES": "Cc1cnc(NC2CCOCC2)nc1-n1cnc(C(=O)NC(CN)c2cc(F)cc(Cl)c2)c1 (stereo not drawn)", "assay": "enzyme activity, inhibitor, radiometric", "setting": "1 µM", "endpoint": "remaining activity", "result": "92%"}
{"SMILES": "CO[C@H]1CC[C@H](CNc2ccc(S(=O)(=O)NC(=O)c3ccc(N4CCN(CC5=C(c6ccc(Cl)cc6)CC(C)(C)CC5)CC4)cc3Oc3cnc4[nH]ccc4c3)cc2[N+](=O)[O-])CC1", "assay": "cell-free assay, competition with immobilised ligand", "setting": "1 µM", "endpoint": "remaining binding", "result": "99%"}
{"SMILES": "Oc1cccc(-c2nc(N3CCOCC3)c3oc4ncccc4c3n2)c1", "assay": "cell-free assay", "setting": "0.5 µM", "endpoint": "remaining signal", "result": "95.8%"}
{"SMILES": "Cn1nc(C(=O)NCc2ccc(C(=O)O)cc2)cc1-c1ccc2[nH]ccc2c1", "assay": "cell-free assay, competition with immobilised ligand", "setting": "0.1 µM", "endpoint": "remaining binding", "result": "96%"}
{"SMILES": "COc1cc(Cl)c(C(=O)N[C@@H](CN[C@H]2CC[C@@H](N)CC2)Cc2ccc(C#N)cc2)cc1-c1ccc(CN[C@H](C)c2ccc(C)cc2)o1", "assay": "enzyme activity, inhibitor", "setting": "1 µM", "endpoint": "remaining activity", "result": "83%"}
{"SMILES": "Cc1nc(C2CCN(C(=O)c3ccc(OC(F)(F)F)cc3N)CC2)c2ncc(N3CCN(C)CC3)cc2n1", "assay": "cell-free assay, competition with immobilised ligand", "setting": "1 µM", "endpoint": "remaining binding", "result": "93%"}
{"SMILES": "CCCOc1ccc(OC)c(F)c1C(=O)c1ccc(C(=O)N[C@@H]2CNC[C@H]2NC(=O)c2ccc3[nH]ncc3c2)cc1", "assay": "enzyme activity, inhibitor", "setting": "10 µM", "endpoint": "remaining activity", "result": "23%"}
